The results in this text go back to ChEMBL document CHEMBL3585265, “Bacteria-Derived Compatible Solutes Ectoine and 5α-Hydroxyectoine Act as Intestinal Barrier Stabilizers to Ameliorate Experimental Inflammatory Bowel Disease” (J Nat Prod, 2015).

The structures appear in SMILES notation. Activity calls are given as the source filed them. The calls are words filed in the database; no cut-off is given here.

Data set [1] concerns Rattus norvegicus. As to the kind of experiment: Toxicity in Wistar rat assessed as effect on body weight at 100 mg/kg, po qd administered for 1 week. The class given is organism-based. Conditions: in vivo, 168 h. The procedure, abridged:
(§1)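 Normal male Wistar rats (150–200 g) underwent the same rectal procedure with saline in place of TNBS. They received water or 100 mg/kg compound orally once daily for 1 week and were killed 24 h after the last dose. The distal 8 cm colon was weighed and homogenized 10% (w/v) in ice-cold bidistilled water. Body weight was taken before instillation and before necropsy.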

In data set [2] the test system is Rattus norvegicus. In words: Toxicity in Wistar rat assessed as decrease in Hsp70 level at 50 to 300 mg/kg, po qd administered for 1 week starting 48 hrs post TNBS induction by ELISA. Conditions: in vivo. The class given is organism-based. In outline: (§2)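 TNBS colitis in male Wistar rats: 100 mg/kg TNBS in 0.25 mL 50% ethanol, instilled 8 cm into the colon after a 36 h fast. Oral dosing in 1 mL per 200 g rat. Rats were killed 24 h after the last dose. The distal 8 cm colon was rinsed in ice-cold saline and homogenized 10% (w/v) in ice-cold bidistilled water. Mean of ≥6 animals ± SEM.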

The test system of data set [3] is Rattus norvegicus. As to the kind of experiment: Toxicity in Wistar rat assessed as effect on TNF-alpha level at 100 mg/kg, po qd administered for 1 week by ELISA. Format: organism-based. The note with it: in vivo, 168 h. The procedure, abridged: as §1
The subject of data set [4] is Rattus norvegicus. As to the kind of experiment: Toxicity in Wistar rat assessed as decrease in Hsp70 level at 100 mg/kg, po qd administered for 1 week by ELISA. Conditions: in vivo, 168 h. Format: organism-based. In outline:
as §1
On the technique in general: In an ELISA, binding on a coated surface is turned into a signal by an enzyme label.

The subject of data set [5] is Rattus norvegicus. As to the kind of experiment: Toxicity in Wistar rat assessed as effect on IL-1beta level at 100 mg/kg, po qd administered for 1 week by ELISA. Format: organism-based. Conditions: in vivo, 168 h. The procedure, abridged:
as §1

In data set [6] the test system is Rattus norvegicus. As to the kind of experiment: Toxicity in Wistar rat assessed as effect on colonic ICAM1 level at 100 mg/kg, po qd administered for 1 week by ELISA. The class given is organism-based, Colon. The note with it: in vivo, 168 h. The procedure, abridged:
as §1

Data set [7] concerns Rattus norvegicus. In words: Toxicity in Wistar rat assessed as effect on colon mass index at 100 mg/kg, po qd administered for 1 week. The class given is organism-based. Conditions: in vivo, 168 h. The procedure, abridged:
as §1

Data set [8] deals with Rattus norvegicus. As to the kind of experiment: Toxicity in Wistar rat assessed as effect on colonic GSH level at 100 mg/kg, po qd administered for 1 week by spectrophotometric analysis. The class given is organism-based, Colon. Conditions: in vivo, 168 h. The procedure, abridged:
as §1

In data set [9] the test system is Rattus norvegicus. As to the kind of experiment: Toxicity in Wistar rat assessed as effect on myeloperoxidase activity at 100 mg/kg, po qd administered for 1 week by spectrophotometric analysis. Format: organism-based. The note with it: in vivo, 168 h. The procedure, abridged:
as §1

The test system of data set [10] is Rattus norvegicus. As to the kind of experiment: Anti-colitis activity in Wistar rat assessed as reduction of TNBS-induced colon mass index at 50 mg/kg, po qd administered for 1 week starting 48 hrs post TNBS induction (reference value: 7.9 mg/g). The class given is functional. The procedure, abridged: (§3)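 Male Wistar rats (150–200 g) were fasted 36 h, then given 100 mg/kg TNBS in 0.25 mL 50% ethanol rectally under light ether, with the catheter tip 8 cm from the anus. Oral dosing was in 1 mL per 200 g rat. Rats were killed 24 h after the last dose. Body weight was taken before induction and before necropsy. Ulcer area in the distal 8 cm colon was measured planimetrically (cm2). Colon mass index is colon weight/body weight (mg/g). Mean of ≥6 animals ± SEM.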

The test system of data set [11] is Rattus norvegicus. As to the kind of experiment: Anti-colitis activity in Wistar rat assessed as reduction of TNBS-induced ulcerative area at 50 to 300 mg/kg, po qd administered for 1 week starting 48 hrs post TNBS induction (reference value: 4.9 cm2). Format: functional. In outline: as §3
Data set [12] relates to Rattus norvegicus. In words: Anti-colitis activity in Wistar rat assessed as suppression of TNBS-induced body weight reduction at 50 to 300 mg/kg, po qd administered for 1 week starting 48 hrs post TNBS induction. The class given is functional, organism-based. The procedure, abridged:
as §3

The test system of data set [13] is Rattus norvegicus. As to the kind of experiment: Anti-colitis activity in Wistar rat assessed as reduction of TNBS-induced myeloperoxidase activity at 50 mg/kg, po qd administered for 1 week starting 48 hrs post TNBS induction by spectrophotometric analysis. Format: functional, organism-based. In outline: as §2
Data set [14] relates to Rattus norvegicus. In words: Anti-colitis activity in Wistar rat assessed as suppression of TNBS-induced colonic IL-1beta level at 50 to 100 mg/kg, po qd administered for 1 week starting 48 hrs post TNBS induction by ELISA. Format: functional, organism-based. In outline: as §2
Data set [15] deals with Rattus norvegicus. In words: Anti-colitis activity in Wistar rat assessed as suppression of TNBS-induced colonic TNF-alpha level at 50 to 100 mg/kg, po qd administered for 1 week starting 48 hrs post TNBS induction by ELISA. Format: functional, organism-based. In outline: as §2
For data set [16], the system named is Rattus norvegicus. In words: Anti-colitis activity in Wistar rat assessed as suppression of TNBS-induced fecal calprotectin level at 100 mg/kg, po qd administered for 1 week starting 48 hrs post TNBS induction by ELISA. Format: functional, organism-based. In outline: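 Feces were collected before sacrifice from 4 randomly chosen TNBS-colitis rats per group, suspended 1:10 in extraction buffer and incubated 90 min at room temperature. Calprotectin (S100A8/S100A9) was measured by ELISA, with samples incubated 90 min at room temperature. Samples were run in duplicate and medians taken.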

Data set [17] deals with Rattus norvegicus. As to the kind of experiment: Anti-colitis activity in Wistar rat assessed as suppression of TNBS-induced reduction of colonic GSH level at 50 to 300 mg/kg, po qd administered for 1 week starting 48 hrs post TNBS induction by spectrophotometric analysis. Format: functional, organism-based. The procedure, abridged:
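TNBS colitis in male Wistar rats: 100 mg/kg TNBS in 0.25 mL 50% ethanol given rectally. Colon was taken 24 h after the last oral dose and homogenized 10% (w/v) in ice-cold water. Homogenate was deproteinized with ice-cold 5% sulfosalicylic acid and spun at 3000 rpm for 20 min; GSH was read spectrophotometrically in the supernatant. Mean of ≥6 animals ± SEM.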

Data set [18] deals with Rattus norvegicus. As to the kind of experiment: Anti-colitis activity in Wistar rat assessed as suppression of TNBS-induced colonic TNF-alpha level at 50 to 300 mg/kg, po qd administered for 1 week starting 48 hrs post TNBS induction by ELISA. The class given is functional, organism-based. In outline:
(§4)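 TNBS/ethanol colitis in male Wistar rats, as described; oral once-daily treatment for 1 week beginning 48 h post-induction, sacrifice 24 h after final dose. Distal 8 cm colon excised, rinsed in ice-cold saline, homogenized 10% (w/v) in ice-cold bidistilled water; aliquot assayed for TNF-α and IL-1β by ELISA. At least 6 animals per group, mean ± SEM.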

Data set [19] has as its system Rattus norvegicus. In words: Anti-colitis activity in Wistar rat assessed as reduction of TNBS-induced colon mass index at 100 mg/kg, po qd administered for 1 week starting 48 hrs post TNBS induction (reference value: 7.9 mg/g). The class given is functional. In outline:
as §3

Data set [20] has as its system Rattus norvegicus. In words: Anti-colitis activity in Wistar rat assessed as suppression of TNBS-induced colonic IL-1beta level at 50 to 300 mg/kg, po qd administered for 1 week starting 48 hrs post TNBS induction by ELISA. The class given is functional, organism-based. The procedure, abridged: as §4
Data set [21] has as its system Rattus norvegicus. As to the kind of experiment: Anti-colitis activity in Wistar rat assessed as reduction of TNBS-induced myeloperoxidase activity at 100 mg/kg, po qd administered for 1 week starting 48 hrs post TNBS induction by spectrophotometric analysis. The class given is functional, organism-based.
Data set [22] concerns Rattus norvegicus. In words: Anti-colitis activity in Wistar rat assessed as suppression of TNBS-induced reduction of colonic GSH level at 300 mg/kg, po qd administered for 1 week starting 48 hrs post TNBS induction by spectrophotometric analysis. The class given is functional, organism-based. In outline:
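Colitis induced rectally with 100 mg/kg TNBS in 50% ethanol; oral dosing daily for 1 week from 48 h later. Colon homogenate (10% w/v, ice-cold water) deproteinized with ice-cold 5% sulfosalicylic acid, centrifuged 3000 rpm 20 min; supernatant used for spectrophotometric reduced glutathione estimation. n ≥ 6, mean ± SEM.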

Data set [23] relates to Rattus norvegicus. As to the kind of experiment: Anti-colitis activity in Wistar rat assessed as suppression of TNBS-induced body weight reduction at 300 mg/kg, po qd administered for 1 week starting 48 hrs post TNBS induction. The class given is functional, organism-based. In outline:
(§5)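 Adult male Wistar rats (150−200 g), fasted 36 h, received 0.25 mL 50% (v/v) ethanol containing 100 mg/kg TNBS, instilled 8 cm into colon under light ether. Oral dosing (water vehicle, 1 mL per 200 g) once daily for 1 week from 48 h; sacrifice 24 h after last dose. Body weight recorded before induction and before necropsy. Distal 8 cm colon weighed; mass index as mg/g body weight. n ≥ 6, mean ± SEM.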

For data set [24], the system named is Rattus norvegicus. As to the kind of experiment: Anti-colitis activity in Wistar rat assessed as reduction of TNBS-induced colon mass index at 300 mg/kg, po qd administered for 1 week starting 48 hrs post TNBS induction. Format: functional, organism-based. The procedure, abridged: as §5
For data set [25], the system named is Rattus norvegicus. In words: Toxicity in Wistar rat assessed as decrease in Hsp70 level at 300 mg/kg, po qd administered for 1 week starting 48 hrs post TNBS induction by ELISA. Conditions: in vivo. Format: organism-based. In outline: as §2

In the case of `CC1=NC[C@H](O)[C@@H](C(=O)O)N1`, the Activity entry is on record as “Non-toxic” in [1]; “Toxic” in [2]; “Non-toxic” in data set [3]; “Toxic” in [4]; “Non-toxic” in data set [5]; “Non-toxic” in data set [6]. Further, the Activity result in data set [7], in data set [8] and in data set [9] was “Non-toxic” in each case.

`CC1=N[C@H](C(=O)O)[C@@H](O)CN1`: the figures for the Activity in [10] and in data set [11] were 4 mg/g and 1.3 cm2, respectively. Besides, the result in data set [12], in data set [13], in data set [14], in [15] and in data set [16] was Active. Moreover, the result in data set [17] was inactive.

Turning to `CC1=N[C@H](C(=O)O)CCN1`, the outcome in [18], in data set [12], in [20], in [16] and in data set [21] was Active. Moreover, the Activity entry in data set [1] is “Non-toxic”; in data set [19] it was 4.3 mg/g; in data set [2], “Toxic”; in data set [11] it was 1.2 cm2; in data set [3], “Non-toxic”; in data set [4], “Toxic”. In addition, the Activity entry in data set [5], in data set [6], in data set [7], in [8] and in [9] was “Non-toxic” each time. The outcome in data set [17] was inactive.

In the case of `O=C(O)c1cc(/N=N/c2ccc(S(=O)(=O)Nc3ccccn3)cc2)ccc1O` [SULFASALAZINE], in data set [22], the outcome was inactive. Also, the outcome in data set [23] and in data set [24] was Active. The Activity result in data set [25] was “Toxic”.
